Experimental data published in ChEMBL document CHEMBL3526127, “Absorption, elimination, and metabolism of CS-1036, a novel α-amylase inhibitor in rats and monkeys, and the relationship between gastrointestinal distribution and suppression of glucose absorption” (Drug Metab Dispos, 2013).

Key:
[1] = Volume of distribution at steady state in cynomolgus monkey at 10 mg/kg, iv administered as single dose by LC-MS/MS method; type: ADME, organism-based, Macaca fascicularis; parameters: dose 10 mg/kg, route intravenous; conditions: in vivo, read-out: Vdss
Procedure, shortened: (§1)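 Male F344 rats (146–185 g) and male cynomolgus monkeys (3.48–4.29 kg), n = 4 each, fasted overnight, received single iv or oral doses of 0.3, 1.0, 3.0 or 10.0 mg/kg. Monkeys had 2-week washouts between doses. Plasma was sampled to 48 h and assayed by LC-MS/MS with deuterated internal standard. Noncompartmental analysis: tmax observed; t1/2 by regression on ≥3 terminal log points; Vss = dose·AUMC/(AUC0–inf)²; Foral = oral/iv AUC0–inf at the same dose.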

[2] = Tmax in cynomolgus monkey at 1 mg/kg, po administered as single dose by LC-MS/MS method; type: ADME, organism-based, Macaca fascicularis; parameters: dose 1 mg/kg, route oral; conditions: in vivo; procedure, shortened: as §1
[3] = Volume of distribution at steady state in F344 rat at 3 mg/kg, iv administered as single dose by LC-MS/MS method; type: ADME, organism-based; parameters: dose 3 mg/kg, route intravenous; conditions: in vivo, read-out: Vdss; procedure, shortened: as §1
[4] = Tmax in F344 rat at 10 mg/kg, po administered as single dose by LC-MS/MS method; type: ADME, organism-based; parameters: dose 10 mg/kg, route oral; conditions: in vivo; procedure, shortened: as §1
[5] = AUC (0 to infinity) in cynomolgus monkey at 3 mg/kg, po administered as single dose by LC-MS/MS method; type: ADME, organism-based, Macaca fascicularis; parameters: dose 3 mg/kg, route oral, time infinity; conditions: plasma
Procedure, shortened: (§2)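 Fasted male F344 rats (146–185 g) or male cynomolgus monkeys (3.48–4.29 kg), n = 4 per dose, given single iv or oral dose of 0.3, 1.0, 3.0 or 10.0 mg/kg; monkeys dosed with 2-week washouts. Blood sampled to 48 h; plasma stored frozen. LC-MS/MS with deuterated internal standard. Noncompartmental analysis: AUClast by trapezoidal rule; AUC0–inf = AUClast + Ctz/terminal rate constant; mean ± S.D.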

[6] = AUC (0 to infinity) in cynomolgus monkey at 3 mg/kg, iv administered as single dose by LC-MS/MS method; type: ADME, organism-based, Macaca fascicularis; parameters: time infinity, dose 3 mg/kg, route intravenous; conditions: plasma; procedure, shortened: as §2
[7] = Volume of distribution at steady state in F344 rat at 1 mg/kg, iv administered as single dose by LC-MS/MS method; type: ADME, organism-based; parameters: dose 1 mg/kg, route intravenous; conditions: in vivo, read-out: Vdss; procedure, shortened: as §1
[8] = Half life in cynomolgus monkey at 10 mg/kg, po administered as single dose by LC-MS/MS method; type: ADME, organism-based, Macaca fascicularis; parameters: dose 10 mg/kg, route oral; conditions: in vivo; procedure, shortened: as §1
[9] = Oral bioavailability in cynomolgus monkey at 10 mg/kg administered as single dose by LC-MS/MS method; type: ADME, organism-based, Macaca fascicularis; conditions: in vivo; procedure, shortened: as §1
[10] = Oral bioavailability in F344 rat at 1 mg/kg administered as single dose by LC-MS/MS method; type: ADME, organism-based; conditions: in vivo; procedure, shortened: as §1
[11] = Tmax in cynomolgus monkey at 0.3 mg/kg, po administered as single dose by LC-MS/MS method; type: ADME, organism-based, Macaca fascicularis; parameters: dose 0.3 mg/kg, route oral; conditions: in vivo; procedure, shortened: as §1
[12] = AUC (0 to infinity) in F344 rat at 0.3 mg/kg, po administered as single dose by LC-MS/MS method; type: ADME, organism-based; parameters: time infinity, dose 0.3 mg/kg, route oral; conditions: plasma; procedure, shortened: as §2
[13] = AUClast in cynomolgus monkey at 0.3 mg/kg, iv administered as single dose by LC-MS/MS method; type: ADME, organism-based, Macaca fascicularis; parameters: time 0 - last, dose 0.3 mg/kg, route intravenous; conditions: plasma; procedure, shortened: as §2
[14] = Tmax in F344 rat at 1 mg/kg, po administered as single dose by LC-MS/MS method; type: ADME, organism-based; parameters: dose 1 mg/kg, route oral; conditions: in vivo; procedure, shortened: as §1
[15] = Drug excretion in cynomolgus monkey feces at 3 mg/kg, iv administered as single dose after 0 to 336 hrs by scintillation counting method; type: ADME, organism-based, Macaca fascicularis; parameters: dose 3 mg/kg, route intravenous; conditions: in vivo
Procedure, shortened: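 Fasted cynomolgus monkeys (n = 4) received [14C]-labelled drug at 3 mg/kg, iv via saphenous vein (191 µCi/kg) or orally by stomach catheter (156.5 µCi/kg). Urine, feces and water cage-wash were collected to 336 h. Samples were counted by liquid scintillation; feces were homogenized in 4-fold water. Results are % of dose, mean ± S.D.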

[16] = Drug metabolism in rat kidney […] S9 fractions at 0.42 uCi/ml assessed as metabolite formation in presence of NADPH after 1 hr at 37 degC by LC-MS/MS method; type: ADME, subcellular; conditions: s9, 1 h
[17] = Drug excretion in cynomolgus monkey urine at 3 mg/kg, po administered as single dose after 0 to 48 hrs by scintillation counting method; type: ADME, organism-based, Macaca fascicularis; parameters: dose 3 mg/kg, route oral; conditions: in vivo
[18] = Drug excretion in F344 rat urine at 1 mg/kg, po administered as single dose after 0 to 48 hrs by scintillation counting method; type: ADME, organism-based; parameters: dose 1 mg/kg, route oral; conditions: in vivo
Procedure, shortened: (§3)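 Fasted F344 rats (152–156 g iv via tail vein; 154–159 g oral; n = 4) received [14C]-labelled drug at 1 mg/kg (41.9 µCi/kg). Animals were kept in metabolic cages; urine and feces were collected to 168 h, and expired CO2 was trapped in 2-aminoethanol/2-methoxyethanol (1:1) to 48 h. Samples were counted by liquid scintillation (feces homogenized). Results are % of dose, mean ± S.D.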

[19] = Drug metabolism in F344 rat urine assessed as 1,4-dideoxy-1,4-imino-D-arabinitol formation by LC-MS/MS method; type: ADME, tissue-based
[20] = Drug metabolism in anaerobic culture broth of F344 rat cecal content assessed as 1,4-dideoxy-1,4-imino-D-arabinitol formation at 63.5 uCi/ml after 24 hrs at 35 degC by LC-MS/MS method; type: ADME
[21] = Drug excretion in cynomolgus monkey urine at 3 mg/kg, po administered as single dose after 48 hrs by scintillation counting method; conditions: in vivo
[22] = Drug excretion in F344 rat feces at 1 mg/kg, po administered as single dose after 0 to 48 hrs by scintillation counting method; type: ADME, organism-based; parameters: dose 1 mg/kg, route oral; conditions: in vivo; procedure, shortened: as §3
[23] = Drug metabolism in anaerobic culture broth of human feces assessed as 1,4-dideoxy-1,4-imino-D-arabinitol formation at 63.5 uCi/ml after 24 hrs at 35 degC by LC-MS/MS method; type: ADME, tissue-based
Rattus norvegicus = test: Total drug excretion in F344 rat at 1 mg/kg, iv administered as single dose after 0 to 168 hrs by scintillation counting method; type: ADME, organism-based; parameters: dose 1 mg/kg, route intravenous; conditions: in vivo
Procedure, shortened: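 Fasted F344 rats (n = 4) received [14C]-labelled drug at 1 mg/kg (41.9 µCi/kg), iv via tail vein or oral. They were housed in metabolic cages. Urine and feces were collected to 168 h, and expired CO2 was trapped in 2-aminoethanol/2-methoxyethanol to 48 h. Radioactivity was counted by liquid scintillation, feces after homogenization. Results are % of dose.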

[24] = Drug excretion in F344 rat urine at 1 mg/kg, iv administered as single dose after 0 to 48 hrs by scintillation counting method; type: ADME, organism-based; parameters: dose 1 mg/kg, route intravenous; conditions: in vivo; procedure, shortened: as §3
[25] = Drug excretion in F344 rat urine at 1 mg/kg, iv administered as single dose after 0 to 168 hrs by scintillation counting method; type: ADME, organism-based; parameters: dose 1 mg/kg, route intravenous; conditions: in vivo; procedure, shortened: as §3
[26] = Drug metabolism in po dosed F344 rat urine assessed as 1,4-dideoxy-1,4-imino-D-arabinitol formation by LC-MS/MS method; type: ADME, organism-based; conditions: in vivo
[27] = Drug excretion in bile duct cannulated F344 rat bile at 1 mg/kg, iv administered as single dose after 0 to 48 hrs by scintillation counting method; type: ADME, organism-based; parameters: dose 1 mg/kg, route intravenous; conditions: in vivo
Procedure, shortened: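 Common bile duct was cannulated under diethyl ether in fasted F344 rats. After recovery, [14C]-labelled drug (1 mg/kg, 41.9 µCi/kg) was given iv via tail vein or by oral gavage (n = 4). Rats were held in Bollman cages and bile was collected at 4°C over 0–48 h intervals. Bile was counted by liquid scintillation; % of dose.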

C[C@H]1O[C@@H](O[C@H]2[C@H](O)[C@@H](O)[C@@H](O[C@H]3[C@H](O)CN[C@@H]3CO)O[C@@H]2CO)[C@H](O)[C@@H](O)[C@@H]1O
Vd [1]: 0.217 L/kg | Tmax [2]: 1.75 h | Vd [3]: 0.219 L/kg | Tmax [4]: 0.438 h | AUC(0-inf) [5]: 191 ng·h/mL | AUC(0-inf) [6]: 18200 ng·h/mL | Vd [7]: 0.237 L/kg | half-life [8]: 12.6 h | bioavailability [9]: 1.2% | bioavailability [10]: 2.33% | Tmax [11]: 1.75 h | AUC(0-inf) [12]: 45.6 ng·h/mL | AUC(0-t) [13]: 2000 ng·h/mL | Tmax [14]: 0.417 h

C[C@H]1O[C@@H](O[C@H]2[C@H](O)[C@@H](O)[C@@H](O[14C@H]3[14C@H](O)[14CH2]N[14C@@H]3[14CH2]O)O[C@@H]2CO)[C@H](O)[C@@H](O)[C@@H]1O
Drug excretion [15]: 0.66% | Drug metabolism [16]: metabolite_not_detected | Drug excretion [17]: 4.54% | Drug excretion [18]: 13.34% | Drug metabolism [19]: metabolite_detected | Drug metabolism [20]: metabolite_detected | Drug excretion [21]: 2.9% | Drug excretion [22]: 77.59% | Drug metabolism [23]: metabolite_detected | Drug excretion (Rattus norvegicus): 95.85% | Drug excretion [24]: 70.49% | Drug excretion [25]: 77.21% | Drug metabolism [26]: metabolite_detected | Drug excretion [27]: 0.37%
